Screening results deposited in PubChem by several laboratories.
hERG protect: compounds protecting human hERG from proarrhythmic drug block; Q12809; CHO-hERG, FluxOR thallium flux, dofetilide IC70 present; activation (rescue from dofetilide block), less the hit threshold, % at 10 µM; 310,000 tested, 0.51% active;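 active = activation above the mean of controls blocked by dofetilide plus 5 SD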;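 also: thallium influx through hERG after potassium depolarization seen as dye fluorescence rise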
Target sequence (Q12809 whole entry, looked up): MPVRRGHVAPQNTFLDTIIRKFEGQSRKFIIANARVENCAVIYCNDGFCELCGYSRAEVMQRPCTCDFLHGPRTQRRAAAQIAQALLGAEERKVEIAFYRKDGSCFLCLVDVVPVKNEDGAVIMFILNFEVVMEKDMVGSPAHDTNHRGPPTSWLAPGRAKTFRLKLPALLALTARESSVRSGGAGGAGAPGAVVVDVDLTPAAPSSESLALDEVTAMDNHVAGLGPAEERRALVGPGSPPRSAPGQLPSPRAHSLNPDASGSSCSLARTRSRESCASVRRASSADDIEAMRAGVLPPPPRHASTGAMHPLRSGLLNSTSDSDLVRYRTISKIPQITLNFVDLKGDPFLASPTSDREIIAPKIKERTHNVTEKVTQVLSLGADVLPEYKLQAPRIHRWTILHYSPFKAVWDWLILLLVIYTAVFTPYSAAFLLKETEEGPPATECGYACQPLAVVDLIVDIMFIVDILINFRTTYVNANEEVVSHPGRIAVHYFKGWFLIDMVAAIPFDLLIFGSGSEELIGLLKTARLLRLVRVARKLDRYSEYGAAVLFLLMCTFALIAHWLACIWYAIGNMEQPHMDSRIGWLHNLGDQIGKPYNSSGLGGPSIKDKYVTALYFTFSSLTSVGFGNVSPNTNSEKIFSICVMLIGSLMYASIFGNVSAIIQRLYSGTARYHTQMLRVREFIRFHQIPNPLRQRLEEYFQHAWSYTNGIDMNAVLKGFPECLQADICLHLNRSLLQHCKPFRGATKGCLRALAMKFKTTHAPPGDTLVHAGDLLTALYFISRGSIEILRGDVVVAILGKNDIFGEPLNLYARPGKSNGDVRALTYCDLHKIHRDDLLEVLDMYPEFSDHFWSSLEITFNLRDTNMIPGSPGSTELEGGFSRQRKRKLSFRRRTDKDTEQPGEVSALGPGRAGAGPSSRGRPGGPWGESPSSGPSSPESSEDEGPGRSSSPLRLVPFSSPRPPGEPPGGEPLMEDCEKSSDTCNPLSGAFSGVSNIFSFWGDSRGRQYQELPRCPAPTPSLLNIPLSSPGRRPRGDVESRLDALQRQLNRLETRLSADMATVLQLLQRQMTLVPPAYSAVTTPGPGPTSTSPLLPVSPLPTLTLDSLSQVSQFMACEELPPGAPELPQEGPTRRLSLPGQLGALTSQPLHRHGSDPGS
KCNK9 block: inhibitors of human KCNK9 two-pore domain potassium channel | Q9NPC2 | HEK293 KCNK9, FluxOR thallium flux fluorescence; stronger effect = lower value | B-score at 10 µM | 310,000 tested, 1.2% active | AID 488922;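 active = ratio B-score over 3 SD below the library mean, with starting fluorescence within 5 SD of its mean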;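 also: negative B-score means less thallium flux so channel inhibition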
KCNQ1 act: potentiates or activates the human KCNQ1 potassium channel | CHO-K1 KCNQ1, thallium flux FluxOR fluorescence; stronger effect = higher value | B-score at 10 µM | 310,000 tested, 0.35% active;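 active = fluorescence ratio B-score, a plate-corrected score, at least three library SD, with initial intensity B-score within 5 SD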
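Material: CHO-K1 cells stably expressing KCNQ1. Medium: assay buffer for compound exposure, DMSO matched across wells. Reagent: K+/Tl+ depolarizing stimulus. Compound dosing: single-concentration screen. Times: 37 °C overnight plating, 90-min dark dye load, 20-min compound pretreatment. Technique: FluxOR Tl+ flux fluorescence.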
KCNK3 inh: human KCNK3 channel inhibition, primary screen. CHO-KCNK3 thallium flux, FluxOR fluorescence; stronger effect = lower value. B-score at 10 µM. AID 602410. 340,000 tested, 0.84% active;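 active = B-score under library mean minus 4 SD, starting fluorescence ratio at most library mean plus 5 SD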;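 also: more negative B-score means stronger inhibition of thallium flux through KCNK3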
KCNQ1 inh: human KCNQ1 channel inhibition | P51787 | CHO-K1 KCNQ1, FluxOR thallium flux fluorescence; stronger effect = higher value | B-score at 10 µM | 310,000 tested, 1.3% active | AID 2642;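 active = compounds whose thallium flux B-score, printed positive for inhibition, exceeds three library SD while starting fluorescence stays within three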;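 also: channel opened by potassium depolarization with thallium stimulus after 20 min compound exposure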
KCC2 mod: KCC2 (human) Cl- transport modulation; B-score of Tl+ flux slope (higher = more flux/activation; lower = inhibition) at 10 µM; 190,000 tested, 2.2% active; KCC2 cells, thallium flux FluoZin-2 fluorescence;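 active = thallium flux slope and its plate-corrected score both differing from the plate sample mean at a set confidence after two filtering rounds, in either direction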;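 also: slope of fluorescence scaled to starting intensity during 10 to 20 s after thallium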
Hits are given with their value. Hits are enriched below; roughly 4.1% of the tested compounds scored in any of these assays.

Results for O=[N+]([O-])c1ccc(/C=N/NC(=S)Nc2ccccc2F)o1 ?
hERG protect: inactive; KCNK9 block: inactive; KCNQ1 act: inactive; KCNK3 inh: inactive; KCNQ1 inh: inactive; KCC2 mod: 28

What do the screens show for `O=C(C#Cc1ccccc1)c1ccco1`?
hERG protect: inactive; KCNK9 block: inactive; KCNQ1 act: inactive; KCNK3 inh: inactive; KCNQ1 inh: inactive

Results for COc1cc(S(=O)(=O)Nc2ccccc2)ccc1N=Cc1c(C)[nH]n(-c2ccc(C)cc2)c1=O ?
hERG protect: inactive; KCNK9 block: -9.62; KCNQ1 act: inactive; KCNQ1 inh: inactive; KCC2 mod: inactive

What do the screens show for `CC(OC(=O)C1=COCCO1)C(=O)NC1(C#N)CCCCC1` (centres undefined)?
KCNK3 inh: inactive

What do the screens show for `O=c1c(NCCc2ccc(Cl)cc2)c(-c2ccccc2)c1=O`?
hERG protect: inactive; KCNK9 block: inactive; KCNQ1 act: inactive; KCNK3 inh: inactive; KCNQ1 inh: inactive

Results for CC1(NC(=O)CCNC(=O)c2ccc(C(C)(C)C)cc2)CCS(=O)(=O)C1 (centres undefined) ?
KCNK3 inh: inactive

Results for COCCCn1c(=S)[nH]c2c(sc3ccccc32)c1=O ?
hERG protect: inactive; KCNK9 block: inactive; KCNQ1 act: inactive; KCNK3 inh: inactive; KCNQ1 inh: inactive; KCC2 mod: 57.1

What do the screens show for `CN(C)c1ccc(/C=C/C(O)=C2/C(=O)N(C)C3(C)CC2c2ccccc2O3)cc1` (centres undefined)?
hERG protect: inactive; KCNK9 block: inactive; KCNQ1 act: inactive; KCNQ1 inh: 7; KCC2 mod: inactive

How did O=C(Nc1ccc(Cl)c([N+](=O)[O-])c1)Nc1nc2ccccc2s1 do in these assays?
hERG protect: inactive; KCNK9 block: inactive; KCNQ1 act: inactive; KCNQ1 inh: 9

Results for O=C(Nc1ccccc1)C(Cc1ccccc1)c1ccccc1 (centres undefined) ?
KCNK3 inh: inactive

Results for CC(=O)Oc1ccccc1C(=O)C=Cc1cccc([N+](=O)[O-])c1 ?
KCNK3 inh: inactive

Results for CC(C)CCOP(=O)(c1ccccc1)c1ccccc1 ?
hERG protect: inactive; KCNK9 block: -6.75; KCNQ1 act: inactive; KCNK3 inh: inactive; KCNQ1 inh: inactive; KCC2 mod: inactive

What do the screens show for `O=C(Nc1cccc(Cl)c1)C1=Cc2cc(Cl)ccc2OC1`?
hERG protect: inactive; KCNK9 block: inactive; KCNQ1 act: inactive; KCNK3 inh: inactive; KCNQ1 inh: inactive; KCC2 mod: inactive

How did Cc1ccc(NC(=O)COC(=O)Cn2cnc3ccccc32)c(C)c1 do in these assays?
KCNK3 inh: inactive

How did CC(=O)c1ccc(-c2nnc(CCC(=O)N(C)Cc3c(C)nc4ccccn34)o2)s1 do in these assays?
hERG protect: 8.1; KCNK9 block: inactive; KCNQ1 act: inactive; KCNK3 inh: inactive; KCNQ1 inh: inactive

How did CCNC(=S)N(CCc1c(C)[nH]c2ccc(F)cc12)Cc1cccnc1 do in these assays?
hERG protect: inactive; KCNK9 block: inactive; KCNQ1 act: inactive; KCNK3 inh: inactive; KCNQ1 inh: inactive

How did CCOC(=O)n1c(=O)n(Cc2ccc(Cl)c(Cl)c2)c2ccccc21 do in these assays?
hERG protect: inactive; KCNK9 block: -7.4; KCNQ1 act: inactive; KCNK3 inh: inactive; KCNQ1 inh: inactive

Results for Cc1cc(C)nc(/N=C(\N)Nc2ccc(CC(=O)OC(C)C)cc2)n1 ?
hERG protect: inactive; KCNK9 block: inactive; KCNQ1 act: 10; KCNK3 inh: inactive; KCNQ1 inh: inactive

What do the screens show for `CCc1ccc(NC(=O)C2CCN(S(=O)(=O)c3ccc4c(c3)NC(=O)C(C)S4)CC2)cc1` (centres undefined)?
hERG protect: inactive; KCNK9 block: inactive; KCNQ1 act: inactive; KCNK3 inh: inactive; KCNQ1 inh: inactive

How did C=CCOC(=O)c1ccccc1C(=O)OCC1CO1 (centres undefined) do in these assays?
KCNK3 inh: inactive
